Columns and labels:
Format in all cases: functional
HCT-15 = experiment: Growth inhibition of human HCT15 cells
MDA-MB-435 [1] = experiment: Growth inhibition of human MDA-MB-435 cells
UACC-257 = experiment: Growth inhibition of human UACC257 cells assessed tumor cell growth at 10^-5 M; design: scale not given: the % may be the effect or the level left
Procedure, shortened: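 Single-dose screen at 10^-5 M across the 60 human tumor cell line panel, run to NCI standards. The value is the percent growth of each cell line in the presence of compound. Compounds active at this dose moved on to five-concentration testing (10^-4 to 10^-8 M).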

MDA-MB-231 [2] = experiment: Growth inhibition of human MDA-MB-231 cells assessed tumor cell growth at 10^-5 M; design: scale not given: the % may be the effect or the level left
Procedure, shortened: (§1)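 NCI 60-human-tumor-cell-line panel screen. Each compound was tested at a single concentration of 10^-5 M, and percent growth of tumor cells was recorded for each cell line. Growth inhibition was expressed from these percent-growth values.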

PC-3 = experiment: Growth inhibition of human PC3 cells
MDA-MB-468 [3] = experiment: Growth inhibition of human MDA-MB-468 cells
OVCAR-4 = experiment: Growth inhibition of human OVCAR4 cells assessed tumor cell growth at 10^-5 M; design: scale not given: the % may be the effect or the level left; procedure, shortened: as §1
DU-145 = experiment: Growth inhibition of human DU145 cells
MDA-MB-468 [4] = experiment: Growth inhibition of human MDA-MB-468 cells assessed tumor cell growth at 10^-5 M; design: scale not given: the % may be the effect or the level left; procedure, shortened: as §1
MDA-MB-435 [5] = experiment: Growth inhibition of human MDA-MB-435 cells assessed tumor cell growth at 10^-5 M; design: scale not given: the % may be the effect or the level left; procedure, shortened: as §1
SK-MEL-2 = experiment: Growth inhibition of human SK-MEL-2 cells
MCF7 = experiment: Growth inhibition of human MCF7 cells assessed tumor cell growth at 10^-5 M; design: scale not given: the % may be the effect or the level left; procedure, shortened: as §1
SN12C = experiment: Growth inhibition of human SN12C cells assessed tumor cell growth at 10^-5 M; design: scale not given: the % may be the effect or the level left; procedure, shortened: as §1
MDA-MB-231 [6] = experiment: Growth inhibition of human MDA-MB-231 cells
U-251 = experiment: Growth inhibition of human U251 cells
CCRF-CEM [7] = experiment: Growth inhibition of human CCRF-CEM cells assessed tumor cell growth at 10^-5 M; design: scale not given: the % may be the effect or the level left; procedure, shortened: as §1
CCRF-CEM [8] = experiment: Growth inhibition of human CCRF-CEM cells
Malme-3M = experiment: Growth inhibition of human MALME-3M cells assessed tumor cell growth at 10^-5 M; design: scale not given: the % may be the effect or the level left; procedure, shortened: as §1
CAKI-1 = experiment: Growth inhibition of human Caki1 cells assessed tumor cell growth at 10^-5 M; design: scale not given: the % may be the effect or the level left; procedure, shortened: as §1
HT-29 [9] = experiment: Growth inhibition of human HT-29 cells
OVCAR-3 = experiment: Growth inhibition of human OVCAR3 cells assessed tumor cell growth at 10^-5 M; design: scale not given: the % may be the effect or the level left; procedure, shortened: as §1
EKVX = experiment: Growth inhibition of human EKVX cells
HOP-62 = experiment: Growth inhibition of human HOP62 cells assessed tumor cell growth at 10^-5 M; design: scale not given: the % may be the effect or the level left; procedure, shortened: as §1
NCI-H23 = experiment: Growth inhibition of human NCI-H23 cells assessed tumor cell growth at 10^-5 M; design: scale not given: the % may be the effect or the level left; procedure, shortened: as §1
HT-29 [10] = experiment: Growth inhibition of human HT-29 cells assessed tumor cell growth at 10^-5 M; design: scale not given: the % may be the effect or the level left; procedure, shortened: as §1
NCI-H322M = experiment: Growth inhibition of human NCI-H322M cells assessed tumor cell growth at 10^-5 M; design: scale not given: the % may be the effect or the level left; procedure, shortened: as §1
A498 = experiment: Growth inhibition of human A498 cells assessed tumor cell growth at 10^-5 M; design: scale not given: the % may be the effect or the level left; procedure, shortened: as §1
[11] = read-out: LC50 (the source's name)

## O=C1/C(=C\c2ccccn2)c2ccccc2N1c1c(Cl)cccc1Cl
HCT-15
  GI50: 2 µM
HCT-15; [11]
  CC50: 28.8 µM
MDA-MB-435 [1]
  GI50: 1.8 µM
MDA-MB-435 [1]; [11]
  CC50: 61.6 µM
UACC-257
  Activity: 59.3%
MDA-MB-231 [2]
  Activity: 15.7%
PC-3
  GI50: 2.2 µM
PC-3; [11]
  CC50: 93.3 µM
MDA-MB-468 [3]
  GI50: 0.9 µM
MDA-MB-468 [3]; [11]
  CC50: 7.4 µM
OVCAR-4
  Activity: -7.46%
DU-145
  GI50: 2.1 µM
DU-145; [11]
  CC50: 9.1 µM
MDA-MB-468 [4]
  Activity: -17.24%
MDA-MB-435 [5]
  Activity: -5.05%
SK-MEL-2
  GI50: 2.3 µM
SK-MEL-2; [11]
  CC50: 24.5 µM
MCF7
  Activity: -10.81%
SN12C
  Activity: 18.08%
MDA-MB-231 [6]
  GI50: 2 µM
MDA-MB-231 [6]; [11]
  CC50: 29.5 µM
U-251
  GI50: 1.8 µM
U-251; [11]
  CC50: 7.4 µM
CCRF-CEM [7]
  Activity: 8.81%
CCRF-CEM [8]
  GI50: 3.2 µM
CCRF-CEM [8]; [11]
  CC50: > 100 µM
Malme-3M
  Activity: 67.26%
CAKI-1
  Activity: -1.37%
HT-29 [9]
  GI50: 2.1 µM
HT-29 [9]; [11]
  CC50: 9.1 µM
OVCAR-3
  Activity: 27.36%
EKVX
  GI50: 2 µM
EKVX; [11]
  CC50: > 100 µM
HOP-62
  Activity: 5.17%
NCI-H23
  Activity: 12.97%
HT-29 [10]
  Activity: 10.75%
NCI-H322M
  Activity: 61.39%
A498
  Activity: 21.33%

— ChEMBL document CHEMBL1811814, “Synthesis and evaluation of indole, pyrazole, chromone and pyrimidine based conjugates for tumor growth inhibitory activities--development of highly efficacious cytotoxic agents” (Eur J Med Chem, 2010)
